IC50 data for 28 molecules are collected here from ChEMBL document CHEMBL1128243, “Three-dimensional quantitative structure-activity relationships of sulfonamide endothelin inhibitors” (J Med Chem, 1995).

The target of the assay is T1, Endothelin-1 receptor (Rattus norvegicus, UniProt P26684).
T1 sequence (P26684 whole entry): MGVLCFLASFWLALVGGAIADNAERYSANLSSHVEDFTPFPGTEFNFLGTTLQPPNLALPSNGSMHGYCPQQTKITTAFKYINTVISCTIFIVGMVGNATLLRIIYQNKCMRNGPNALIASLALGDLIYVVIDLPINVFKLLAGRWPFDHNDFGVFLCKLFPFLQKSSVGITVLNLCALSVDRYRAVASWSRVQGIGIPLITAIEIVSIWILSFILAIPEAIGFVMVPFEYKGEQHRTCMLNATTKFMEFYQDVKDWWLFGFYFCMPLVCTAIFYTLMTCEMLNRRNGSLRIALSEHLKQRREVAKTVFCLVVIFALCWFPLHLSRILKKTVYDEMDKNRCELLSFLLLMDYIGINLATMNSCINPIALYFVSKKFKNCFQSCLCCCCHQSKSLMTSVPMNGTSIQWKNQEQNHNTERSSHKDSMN
Put plainly: Inhibition of [125I]endothelin-l binding to endothelin A receptor of rat thoracic aorta smooth muscle cells. The assay is classed as tissue-based. An outline of the steps: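 Membranes from A10 rat thoracic aorta smooth muscle cells (cultured, trypsin-detached, stored at -70 °C, then thawed, homogenized and centrifuged to a membrane pellet). Samples filtered through glass fiber filters and washed, then filter-retained radioactivity counted.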
The molecule `CCNc1ccc(S(=O)(=O)Nc2onc(C)c2C)cc1` returned an IC50 of 5000 nM.

On to `CC(=O)Nc1ccc2ccc(S(=O)(=O)Nc3onc(C)c3C)cc2c1`, for which the IC50 came to 42000 nM. In the case of `CC(=O)Nc1cccc2ccc(S(=O)(=O)Nc3onc(C)c3C)cc12`, the IC50 is 27500 nM.

Turning to `Cc1noc(NS(=O)(=O)c2cccc3cc(N)ccc23)c1C`, the IC50 was found to be 2400 nM. In turn, `Cc1noc(NS(=O)(=O)c2ccc3c(N)cccc3c2)c1C` yielded an IC50 of 24000 nM. As to `CC(=O)Nc1cccc2c(S(=O)(=O)Nc3noc(C)c3C)cccc12`, the IC50 was determined as 16 nM. To `Cc1noc(NS(=O)(=O)c2cccc3c(N(C)C)cccc23)c1C` [BMS-182874] belongs 15 nM; to `Cc1noc(NS(=O)(=O)c2ccc3ccc(N)cc3c2)c1C`, 10000 nM.

In the case of `Cc1onc(NS(=O)(=O)c2ccc(N)cc2)c1C` [SULFATROXAZOLE], the IC50 was 260 nM.

`Cc1noc(NS(=O)(=O)c2cccc3c(N(C)C(C)C)cccc23)c1C`: the IC50 came to 4 nM. Next, `Cc1noc(NS(=O)(=O)c2ccc3cccc(N(C)C)c3c2)c1C`: 31500 nM; `CC(=O)Nc1ccc2c(S(=O)(=O)Nc3onc(C)c3C)cccc2c1`: 1300 nM. As to `Cc1noc(NS(=O)(=O)c2cccc(N)c2)c1C`, the IC50 worked out at 1300 nM. In the case of `Cc1noc(NS(=O)(=O)c2ccc3cccc(N)c3c2)c1C`, the IC50 is 9800 nM. Next, `Cc1noc(NS(=O)(=O)c2ccc3cc(N)ccc3c2)c1C`: 600 nM. Next, `CC(=O)Nc1ccc(S(=O)(=O)Nc2onc(C)c2C)c2ccccc12`: 3400 nM.

In turn, `Cc1noc(NS(=O)(=O)c2ccc(N(C)C)cc2)c1C` yielded an IC50 of 84000 nM. Next, `Cc1noc(NS(=O)(=O)c2cccc3c(NC(C)C)cccc23)c1C`: 5 nM; `Cc1noc(NS(=O)(=O)c2cccc3ccc(N)cc23)c1C`: 1450 nM.

The molecule `Cc1onc(NS(=O)(=O)c2cccc3c(N(C)C)cccc23)c1C` yielded an IC50 of 15 nM.

Turning to `Cc1noc(NS(=O)(=O)c2ccc3ccc(N(C)C)cc3c2)c1C`, the IC50 amounted to 1400 nM. For `CC(=O)Nc1ccc2cc(S(=O)(=O)Nc3onc(C)c3C)ccc2c1`, the IC50 amounted to 3800 nM. As to `Cc1noc(NS(=O)(=O)c2cccc3ccc(N(C)C)cc23)c1C`, the IC50 stood at 5600 nM. In turn, `Cc1onc(NS(=O)(=O)c2ccc(N)cc2)c1Br` registered an IC50 of 510 nM. Next, `Cc1noc(NS(=O)(=O)c2cccc3ccccc23)c1C`: 3100 nM; `Cc1noc(NS(=O)(=O)c2cccc3cc(N(C)C)ccc23)c1C`: 840 nM. Next, `Cc1noc(NS(=O)(=O)c2ccc(N)c3ccccc23)c1C`: 3500 nM; `Cc1cc(NS(=O)(=O)c2ccc(O)cc2)no1`: 53000 nM.
